From paper PMC4380538 (Bioorganic & medicinal chemistry, 2015)
“Also recorded” adds a separate entry of the source.

Molecular target: T1, hCCK2R (Homo sapiens, UniProt P32239)
T1 sequence (P32239 1-447): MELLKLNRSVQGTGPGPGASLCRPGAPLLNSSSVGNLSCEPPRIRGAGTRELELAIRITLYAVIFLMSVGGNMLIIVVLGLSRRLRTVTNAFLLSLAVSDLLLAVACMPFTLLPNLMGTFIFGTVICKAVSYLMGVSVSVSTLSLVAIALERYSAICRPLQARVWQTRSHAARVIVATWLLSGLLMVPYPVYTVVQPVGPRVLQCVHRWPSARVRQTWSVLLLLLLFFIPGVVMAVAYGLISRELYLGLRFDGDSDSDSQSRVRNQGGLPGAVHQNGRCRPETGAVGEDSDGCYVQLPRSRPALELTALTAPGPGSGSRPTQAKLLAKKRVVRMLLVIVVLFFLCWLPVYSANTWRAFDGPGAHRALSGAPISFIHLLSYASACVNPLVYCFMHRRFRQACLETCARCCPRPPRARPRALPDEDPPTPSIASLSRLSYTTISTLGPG
Test: Competitive binding assay
Conditions: against probe 3 (15 nM); concentration range 10^-5 to 10^-12 M
Summary of the method: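 HEK-293 cells engineered to overexpress hCCK2R and hMC4R, kept in selective medium and seeded at 240,000 cells/well in six-well plates (~1 × 10^6 cells at 90% confluence). Medium replaced with test compound (10^-5 to 10^-12 M, twelve levels) plus 15 nM Eu-labelled CCK4 probe in binding buffer for 1 h, 37 °C, CO₂. Cells pelleted and washed three times in basic buffer. DELFIA enhancement for 1 h, 37 °C. Supernatant read by TRF. Ki reported with SEM.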

In the case of `NC(=O)[C@H](CO)NC(=O)CCCCCn1cc(COc2cc(OCc3cn(CCCCCC(=O)N[C@@H](CO)C(N)=O)nn3)cc(OCc3cn(CCCCCC(=O)N[C@@H](CO)C(N)=O)nn3)c2)nn1` [Compound 16], the “Competitive inhibition of probe 3 binding (in words)” value is reported as “not competitive inhibitors; also recorded: did not interfere with the binding and uptake of probe 3”.

In the case of `NC(=O)[C@H](CO)NC(=O)CCCCCn1cc(CN(Cc2cn(CCCCCC(=O)N[C@@H](CO)C(N)=O)nn2)Cc2cn(CCCCCC(=O)N[C@@H](CO)C(N)=O)nn2)nn1` [Compound 15], the “Competitive inhibition of probe 3 binding (in words)” value is reported as “not competitive inhibitors; also recorded: did not interfere with the binding and uptake of probe 3”.
